Test results published in ChEMBL document CHEMBL5096186, “Design, Synthesis, and Biological Evaluation of Novel Pyrimido[4,5-b]indole Derivatives Against Gram-Negative Multidrug-Resistant Pathogens” (J Med Chem, 2021).
In brackets after ≈: the same amount, converted by molar mass.

Key:
Klebsiella pneumoniae [1] = assay: Antibacterial activity agains wild type Klebsiella pneumoniae ATCC BAA-2470 assessed as reduction in bacterial growth incubated for 18 to 20 hrs by CLSI based microdilution method; assay type: functional; conditions: time 18-20 hrs
Outline: (§1)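 Broth microdilution per CLSI. Compounds dissolved in DMSO (levofloxacin and meropenem in water) as 64 μg/mL stock, then serial twofold dilutions in broth giving 64 to 0.008 μg/mL. […] Clinical isolates tested as several strains per group; racemic GP-1 served as positive control; values given as MIC ranges.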

[2] = Elimination half life in Sprague-Dawley rat at 5 mg/kg, iv measured upto 24 hrs by LC-MS/MS analysis; assay type: ADME, organism-based; conditions: in vivo, read-out: beta t1/2 (converted)
Outline: (§2)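 Male Sprague-Dawley rats, n = 3 per group, single intravenous dose. For 4 mg/kg: 180–280 g rats, vehicle 5% DMSO + 5% EtOH + 40% PEG300 + 50% saline, blood from the retrobulbar vein at 0.05–24 h. For 5 and 20 mg/kg: 180–300 g rats, vehicle 5% DMSO + 5% solutol + 90% saline, sampled at 0.083–24 h. Plasma quantified by LC/MS/MS. Parameters from mean plasma concentration by noncompartmental analysis; values are mean ± standard deviation.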

Acinetobacter baumannii [3] = assay: Antibacterial activity agains OXA23-producing multidrug resistant Acinetobacter baumannii assessed as reduction in bacterial growth incubated for 18 to 20 hrs by CLSI based microdilution method; assay type: functional; conditions: time 18-20 hrs; outline: as §1
[4] = AUC (0 to infinity) in Sprague-Dawley rat at 5 mg/kg, iv measured upto 24 hrs by LC-MS/MS analysis; assay type: ADME, organism-based; design: time < 24 hrs, dose 5 mg/kg, route iv; conditions: in vivo; outline: as §2
Pseudomonas aeruginosa [5] = assay: Antibacterial activity against IMP4-producing multidrug resistant Pseudomonas aeruginosa assessed as reduction in bacterial growth incubated for 18 to 20 hrs by CLSI based microdilution method; assay type: functional; conditions: time 18-20 hrs; outline: as §1
Klebsiella pneumoniae [6] = assay: Antibacterial activity agains wild type Klebsiella pneumoniae ATCC BAA-1705 assessed as reduction in bacterial growth incubated for 18 to 20 hrs by CLSI based microdilution method; assay type: functional; conditions: time 18-20 hrs
Outline: (§3)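 CLSI broth microdilution. Compounds in DMSO (levofloxacin and meropenem in water), serial twofold dilutions in broth, 64 to 0.008 μg/mL. […] Results reported as MIC ranges across strains.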

[7] = MRT in Sprague-Dawley rat at 5 mg/kg, iv measured upto 24 hrs by LC-MS/MS analysis; assay type: ADME, organism-based; conditions: in vivo; outline: as §2
Klebsiella pneumoniae [8] = assay: Antibacterial activity against KPC2-producing multidrug resistant Klebsiella pneumoniae assessed as reduction in bacterial growth incubated for 18 to 20 hrs by CLSI based microdilution method; assay type: functional; conditions: time 18-20 hrs; outline: as §1
Pseudomonas aeruginosa [9] = assay: Antibacterial activity against wild type Pseudomonas aeruginosa ATCC 27853 assessed as reduction in bacterial growth incubated for 18 to 20 hrs by CLSI based microdilution method; assay type: functional; conditions: time 18-20 hrs; outline: as §3
Escherichia coli [10] = assay: Antibacterial activity against multidrug resistant wild type Escherichia coli ATCC BAA-2340 assessed as reduction in bacterial growth incubated for 18 to 20 hrs by CLSI based microdilution method; assay type: functional; conditions: time 18-20 hrs; outline: as §1
Escherichia coli [11] = assay: Antibacterial activity against ESBL-producing multidrug resistant Escherichia coli assessed as reduction in bacterial growth incubated for 18 to 20 hrs by CLSI based microdilution method; assay type: functional; conditions: time 18-20 hrs; outline: as §1
Acinetobacter baumannii [12] = assay: Antibacterial activity against wild type Acinetobacter baumannii NCTC 13304 assessed as reduction in bacterial growth incubated for 18 to 20 hrs by CLSI based microdilution method; assay type: functional; conditions: time 18-20 hrs; outline: as §1
[13] = Clearance in Sprague-Dawley rat at 5 mg/kg, iv measured upto 24 hrs by LC-MS/MS analysis; assay type: ADME, organism-based; conditions: in vivo; outline: as §2
[14] = Volume of distribution at the steady state in Sprague-Dawley rat at 5 mg/kg, iv measured upto 24 hrs by LC-MS/MS analysis; assay type: ADME, organism-based; conditions: in vivo, read-out: Vdss; outline: as §2
Escherichia coli [15] = assay: Antibacterial activity against multidrug resistant wild type Escherichia coli NCTC 13353 assessed as reduction in bacterial growth incubated for 18 to 20 hrs by CLSI based microdilution method; assay type: functional; conditions: time 18-20 hrs; outline: as §1
[16] = Metabolic stability in rat liver microsome assessed as metabolic bioavailability at 0.1 uM in presence of NADPH incubated upto 60 mins by LC-MS/MS analysis; assay type: ADME; conditions: liver microsomes
Outline: (§4)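 Compound at 0.1 μM final, in 0.01% DMSO with 0.005% BSA. Incubated with rat or human liver microsomes at 0.33 mg/mL in 0.1 M Tris-HCl, pH 7.4, with 5 mM MgCl₂ and 1 mM NADPH, at 37 °C. Samples at 0, 7, 17, 30 and 60 min quenched with cold methanol and analysed by LC-MS/MS. Half-life, Cl_int and MF% derived as previously described.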

[17] = target: Voltage-gated inwardly rectifying potassium channel KCNH2 (Homo sapiens, UniProt Q12809); assay: Inhibition of hERG potassium channel assessed as […] at -80 mV holding potential incubated for 120 seconds by whole cell-automated voltage clamp analysis assay; assay type: toxicity
Chain of Voltage-gated inwardly rectifying potassium channel KCNH2 (Q12809 whole entry): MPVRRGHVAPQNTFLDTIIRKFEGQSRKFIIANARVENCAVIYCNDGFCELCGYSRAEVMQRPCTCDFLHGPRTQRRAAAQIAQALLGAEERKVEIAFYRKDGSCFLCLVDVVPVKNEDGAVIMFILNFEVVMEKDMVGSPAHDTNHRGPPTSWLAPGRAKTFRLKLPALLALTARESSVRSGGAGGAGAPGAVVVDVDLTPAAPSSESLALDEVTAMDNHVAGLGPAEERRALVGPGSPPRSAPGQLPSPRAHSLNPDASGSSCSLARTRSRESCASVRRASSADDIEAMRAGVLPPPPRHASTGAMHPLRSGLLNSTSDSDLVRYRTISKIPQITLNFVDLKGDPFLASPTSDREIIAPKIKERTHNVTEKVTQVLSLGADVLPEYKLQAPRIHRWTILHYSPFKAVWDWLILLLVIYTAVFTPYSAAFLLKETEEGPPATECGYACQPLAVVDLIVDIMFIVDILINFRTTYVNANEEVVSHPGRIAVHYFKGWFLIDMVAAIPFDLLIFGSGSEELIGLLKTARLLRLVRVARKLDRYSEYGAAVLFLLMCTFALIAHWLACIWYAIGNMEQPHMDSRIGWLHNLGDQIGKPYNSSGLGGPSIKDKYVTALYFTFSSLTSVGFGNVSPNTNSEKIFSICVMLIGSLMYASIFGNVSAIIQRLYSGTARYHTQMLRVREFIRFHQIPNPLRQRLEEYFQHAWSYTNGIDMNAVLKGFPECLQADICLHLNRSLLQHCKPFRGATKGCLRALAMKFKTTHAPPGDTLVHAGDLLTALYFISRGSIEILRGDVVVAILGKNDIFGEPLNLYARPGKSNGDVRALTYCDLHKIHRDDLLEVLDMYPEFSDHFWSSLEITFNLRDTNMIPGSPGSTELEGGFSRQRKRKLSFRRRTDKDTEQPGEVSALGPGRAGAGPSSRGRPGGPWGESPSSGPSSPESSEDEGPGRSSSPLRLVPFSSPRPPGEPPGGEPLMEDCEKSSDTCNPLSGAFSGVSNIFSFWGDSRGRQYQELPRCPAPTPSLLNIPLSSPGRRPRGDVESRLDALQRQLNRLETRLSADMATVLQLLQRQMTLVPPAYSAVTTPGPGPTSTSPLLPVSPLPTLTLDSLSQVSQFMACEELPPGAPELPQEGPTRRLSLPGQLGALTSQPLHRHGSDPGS
Outline: (§5)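 Automated whole-cell patch clamp, holding potential −80 mV. Voltage protocol applied every 20 s. Baseline set with external solution containing 0.1% DMSO and stabilised 3 min. Compound applied until steady state, at least 3 min, then washout. Maximum tested concentration 40 μM, or 3 μM for cisapride as positive control.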

Staphylococcus aureus = assay: Antibacterial activity against methicillin-sensitive Staphylococcus aureus strains 15 1 to 4 assessed as reduction in bacterial growth incubated for 18 to 20 hrs by CLSI based microdilution method; assay type: functional; conditions: time 18-20 hrs; outline: as §1
[18] = Metabolic stability in human liver microsome assessed as elimination half life at 0.1 uM in presence of NADPH incubated upto 60 mins by LC-MS/MS analysis; assay type: ADME; conditions: liver microsomes, read-out: beta t1/2; outline: as §4
[19] = Metabolic stability in rat liver microsome assessed as intrinsic clearance at 0.1 uM in presence of NADPH incubated upto 60 mins by LC-MS/MS analysis; assay type: ADME; conditions: microsomes, 1 h; outline: as §4
[20] = target: hERG (KCNH2) potassium channel (Homo sapiens, UniProt Q12809); assay: Inhibition of hERG potassium channel assessed as maximum inhibition rate at 40 uM at -80 mV holding potential incubated for 120 seconds by whole cell-automated voltage clamp analysis assay relative to control; assay type: toxicity; conditions: time 120 sec; outline: as §5
Chain of hERG (KCNH2) potassium channel (Q12809 whole entry): as above

[21] = Metabolic stability in rat liver microsome assessed as elimination half life at 0.1 uM in presence of NADPH incubated upto 60 mins by LC-MS/MS analysis; assay type: ADME; conditions: liver microsomes, read-out: beta t1/2; outline: as §4
Escherichia coli [22] = assay: Antibacterial activity against Escherichia coli ATCC 35218 strains 15 1 to 3 assessed as reduction in bacterial growth incubated for 18 to 20 hrs by CLSI based microdilution method; assay type: functional; conditions: time 18-20 hrs; outline: as §3
[23] = Metabolic stability in human liver microsome assessed as intrinsic clearance at 0.1 uM in presence of NADPH incubated upto 60 mins by LC-MS/MS analysis; assay type: ADME; conditions: microsomes, 1 h; outline: as §4
[24] = Volume of distribution at the steady state in Sprague-Dawley rat at 4 mg/kg, iv measured upto 24 hrs by LC-MS/MS analysis; assay type: ADME, organism-based; conditions: in vivo, read-out: Vdss; outline: as §2
[25] = MRT in Sprague-Dawley rat at 4 mg/kg, iv measured upto 24 hrs by LC-MS/MS analysis; assay type: ADME, organism-based; conditions: in vivo; outline: as §2
[26] = Elimination half life in Sprague-Dawley rat at 4 mg/kg, iv measured upto 24 hrs by LC-MS/MS analysis; assay type: ADME, organism-based; conditions: in vivo, read-out: beta t1/2 (converted); outline: as §2
[27] = AUC (0 to infinity) in Sprague-Dawley rat at 4 mg/kg, iv measured upto 24 hrs by LC-MS/MS analysis; assay type: ADME, organism-based; design: time < 24 hrs, dose 4 mg/kg, route iv; conditions: in vivo; outline: as §2
Escherichia coli [28] = assay: Antibacterial activity against ESBL-producing Escherichia coli ATCC 35218 strains 15 1 to 3 assessed as reduction in bacterial growth incubated for 18 to 20 hrs by CLSI based microdilution method; assay type: functional; conditions: time 18-20 hrs; outline: as §3
Pseudomonas aeruginosa [29] = assay: Antibacterial activity against multidrug resistant Pseudomonas aeruginosa strains 15 1 to 3 assessed as reduction in bacterial growth incubated for 18 to 20 hrs by CLSI based microdilution method; assay type: functional; conditions: time 18-20 hrs; outline: as §1
[30] = Metabolic stability in human liver microsome assessed as metabolic bioavailability at 0.1 uM in presence of NADPH incubated upto 60 mins by LC-MS/MS analysis; assay type: ADME; conditions: liver microsomes; outline: as §4
[31] = system: Staphylococcus epidermidis; assay: Antibacterial activity against methicillin-sensitive Staphylococcus epidermidis strains 15 1 to 4 assessed as reduction in bacterial growth incubated for 18 to 20 hrs by CLSI based microdilution method; assay type: functional; conditions: time 18-20 hrs; outline: as §1
[32] = Clearance in Sprague-Dawley rat at 4 mg/kg, iv measured upto 24 hrs by LC-MS/MS analysis; assay type: ADME, organism-based; conditions: in vivo; outline: as §2

CCNc1cc(F)cc2c1[nH]c1nc(Oc3cnc(C)nc3)nc(N3CC(=C(C)[C@@H](C)N)C3)c12
MIC (Klebsiella pneumoniae [1]): > 64 µg/mL | half-life [2]: 6.7 h | MIC (Acinetobacter baumannii [3]): 2 µg/mL (≈ 4.32 µM) | AUC(0-inf) [4]: 1290 ng·h/mL | MIC (Pseudomonas aeruginosa [5]): > 64 µg/mL | MIC (Klebsiella pneumoniae [6]): > 64 µg/mL | MRT [7]: 4.3 h | MIC (Klebsiella pneumoniae [8]): > 8 µg/mL | MIC (Pseudomonas aeruginosa [9]): > 64 µg/mL | MIC (Escherichia coli [10]): 1 µg/mL (≈ 2.16 µM) | MIC (Escherichia coli [11]): 4 µg/mL (≈ 8.65 µM) | MIC (Acinetobacter baumannii [12]): 2 µg/mL (≈ 4.32 µM) | clearance [13]: 64.7 mL/min/kg | Vd [14]: 16.7 L/kg | MIC (Escherichia coli [15]): 1 µg/mL (≈ 2.16 µM)

CNc1cc(F)cc2c1[nH]c1nc(Oc3cnc(C)nc3)nc(N3CC(=C(C)C(C)N)C3)c12 (racemic)
MIC (Klebsiella pneumoniae [1]): 2 µg/mL (≈ 4.46 µM) | Fh at 1 h, 0.1 µM [16]: 26.1% | IC50 [17]: > 40 µM | MIC (Staphylococcus aureus): < 0.008 µg/mL | half-life at 0.1 µM [18]: 8.23 h | MIC (Acinetobacter baumannii [3]): 0.25 µg/mL (≈ 0.557 µM) | CLH [19]: 126 mL/min/g | inhibition at 2 min, 40 µM [20]: 37% | MIC (Pseudomonas aeruginosa [5]): 4 µg/mL (≈ 8.92 µM) | half-life at 0.1 µM [21]: 0.278 h | MIC (Escherichia coli [22]): 0.25 µg/mL (≈ 0.557 µM) | MIC (Klebsiella pneumoniae [6]): 8 µg/mL (≈ 17.8 µM) | CLH [23]: 4.25 mL/min/g | Vd [24]: 12.3 L/kg | MRT [25]: 4.7 h | half-life [26]: 5.7 h | MIC (Klebsiella pneumoniae [8]): 2 µg/mL (≈ 4.46 µM) | AUC(0-inf) [27]: 1510 ng·h/mL | MIC (Escherichia coli [28]): 0.5 µg/mL (≈ 1.11 µM) | MIC (Pseudomonas aeruginosa [9]): 2 µg/mL (≈ 4.46 µM) | MIC (Escherichia coli [10]): 0.5 µg/mL (≈ 1.11 µM) | MIC (Escherichia coli [11]): 0.5 µg/mL (≈ 1.11 µM) | MIC (Acinetobacter baumannii [12]): 0.5 µg/mL (≈ 1.11 µM) | MIC (Pseudomonas aeruginosa [29]): 1 µg/mL (≈ 2.23 µM) | Fh at 1 h, 0.1 µM [30]: 82.2% | MIC [31]: < 0.008 µg/mL | MIC (Escherichia coli [15]): 0.25 µg/mL (≈ 0.557 µM) | clearance [32]: 44.1 mL/min/kg
